Series [1] in a line: The compound was evaluated for the pKa units relative to N-methyl-piperazine. In kind it is physicochemical.
The nature of series [2]: Relative protonation energy of the compound.
Series [3] concerns the target T1, 5-hydroxytryptamine receptor 1D (Homo sapiens, UniProt P28221). Put plainly: Displacement of specific [3H]5-HT binding to cloned human 5-hydroxytryptamine 1D receptor expressed in CHO cells. In kind it is cell-based. In a few lines:
(§1)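 Radioligand binding to human 5-HT1D and 5-HT1B receptors stably expressed in CHO cells. Radioligand was used at approximately its KD for each receptor. IC50 values are the logarithmic mean of 2–5 independent determinations, each run in duplicate. Maximum variance from the mean of log(IC50) was 4%. Selectivity is IC50(1B)/IC50(1D).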

The nature of series [4]: pKa value by potentiometric. The series is classed as physicochemical. The gist of the method: (§2)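 Potentiometric titration in MeOH–H2O cosolvent with ionic strength set by 0.15 M KCl. Three titrations at different water/cosolvent ratios gave psKa values. Aqueous pKa was obtained by Yasuda–Shedlovsky extrapolation to 100% water, plotting psKa + log[H2O] against 1/ε.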
For series [5], the target named is T2, 5-hydroxytryptamine receptor 1B (Homo sapiens, UniProt P28222). Put plainly: Efficacy was evaluated relative to human 5-HT1B receptor using [35S]GTP-gamma-S, as radioligand. The series is classed as functional. Background: GTPγS is a poorly hydrolysed GTP analogue; its binding reports G protein activation.
T2 sequence (P28222 whole entry): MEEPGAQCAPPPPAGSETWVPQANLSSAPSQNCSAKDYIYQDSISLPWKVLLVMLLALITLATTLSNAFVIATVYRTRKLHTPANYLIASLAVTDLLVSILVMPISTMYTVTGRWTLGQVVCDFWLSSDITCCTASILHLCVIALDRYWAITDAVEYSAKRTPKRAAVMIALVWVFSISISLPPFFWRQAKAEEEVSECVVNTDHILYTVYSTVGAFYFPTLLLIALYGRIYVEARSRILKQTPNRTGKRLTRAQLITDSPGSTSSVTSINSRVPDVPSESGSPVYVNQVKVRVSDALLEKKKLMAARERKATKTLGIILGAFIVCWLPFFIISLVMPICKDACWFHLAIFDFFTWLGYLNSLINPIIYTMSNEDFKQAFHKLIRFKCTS
Series [6] deals with Rattus norvegicus. Put plainly: Oral absorption study in rat plasma obtained from hepatic portal vein after 2 hours of administration of 3 mg/kg orally. The series is classed as functional, organism-based. Set-up: dose 3 mg/kg. The gist of the method: (§3)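 Male Sprague–Dawley rats, fasted overnight and with no surgery, received 3 mg/kg orally as a 0.6 mg/mL solution in PEG 400:5 mM HCl (25:75 v/v). Terminal blood was taken from the heart and hepatic portal vein under isoflurane at 0.5 and 2 h, three rats per time point. Plasma drug was measured by electrospray mass spectrometry. Values are mean ± SEM.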

Series [7] concerns Rattus norvegicus. Put plainly: Oral absorption study in rat plasma obtained from cardiac blood samples after 0.5 hours of administration of 3 mg/kg orally. In kind it is functional, organism-based. Set-up: dose 3 mg/kg. In a few lines:
as §3

The target in series [8] is T2, 5-hydroxytryptamine receptor 1B. Put plainly: Agonist-induced [35S]GTP-gamma-S, binding in CHO cells stably transfected with human 5-hydroxytryptamine 1B receptor. In kind it is functional, cell-based. In a few lines:
(§4)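 [35S]GTPγS binding stimulated by agonist, measured in CHO cells stably transfected with the human 5-HT1D or 5-HT1B receptor. EC50 values are the logarithmic mean of 2–3 independent determinations. Maximum variance of individual log(EC50) values from the mean was 4%.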

The target is the same in series [9]. Put plainly: Displacement of specific [3H]5-HT binding to cloned human 5-hydroxytryptamine 1B receptor expressed in CHO cells. The series is classed as cell-based. The gist of the method:
as §1

Series [10] concerns Rattus norvegicus. The experiment in a line: Oral absorption study in rat plasma obtained from hepatic portal vein after 0.5 hours of administration of 3 mg/kg orally. The series is classed as functional, organism-based. Details: dose 3 mg/kg. In a few lines: as §3
Series [11] has as its system Rattus norvegicus. The experiment in a line: Oral absorption study in rat plasma obtained from cardiac blood samples after 2 hours of administration of 3 mg/kg orally. The series is classed as functional, organism-based. Set-up: dose 3 mg/kg. In a few lines:
as §3

Series [12] deals with Serotonin 1 receptors; 5-HT1B & 5-HT1D (Homo sapiens) (UniProt P28222+P28221). Put plainly: Selectivity towards 5-HT1D and to that of 5-HT1B in CHO cells. The series is classed as cell-based. In a few lines:
as §1

For series [13], the target named is T1, 5-hydroxytryptamine receptor 1D. Put plainly: Agonist-induced [35S]GTP-gamma-S, binding in CHO cells stably transfected with human 5-hydroxytryptamine 1D receptor. The series is classed as functional, cell-based. In a few lines:
as §4

Series [14] shares this target. The experiment in a line: Efficacy was evaluated relative to human 5-hydroxytryptamine 1D receptor using [35S]GTP-gamma-S, as radioligand. The series is classed as functional.
Series [15] can be described thus: The compound was evaluated for the pKa units relative to N-methyl-piperazine. In kind it is physicochemical.
Series [16] in a line: pKa value was determined. In kind it is physicochemical. In a few lines:
as §2

A short description of series [17]: Oral bioavailability in rat. The following applies: in vivo. In kind it is ADME, organism-based. The gist of the method:
(§5)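 Male Sprague–Dawley rats (~300 g) were fasted overnight and tail-artery cannulated under isoflurane, then allowed to recover for at least 30 min. Each received 3 mg/kg by tail-vein bolus (3 mg/mL in PEG 300:5 mM HCl 25:75) or by gavage (0.6 mg/mL in PEG 400:5 mM HCl 25:75), three rats per route. Serial blood was sampled up to 6 h. Plasma was analysed by solid-phase extraction and reverse-phase HPLC with fluorescence detection (ex 235, em 370 nm) against spiked-plasma calibration curves.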

The target in series [18] is T2, 5-hydroxytryptamine receptor 1B. Put plainly: Efficacy of compound was evaluated relative to human 5-hydroxytryptamine 1B receptor using [35S]GTP-gamma-S, as radioligand. The series is classed as functional.
Series [19] in a line: Rate of clearance in rat was determined. The following applies: plasma, read-out: Clp. In kind it is ADME, organism-based. In a few lines: as §5
The nature of series [20]: pKa value by potentiometric method. The series is classed as physicochemical. The gist of the method: as §2
Series [21] is described as follows: Cmax in rat. The series is classed as ADME, organism-based. The settings on record: in vivo. In a few lines:
as §5

Several values for one entry are separate records, joined by “and”; a condition that tells them apart may be missing. Equal values may be shown once. Where only a bound is given, the exact number is not on record here.

T1 sequence (P28221 whole entry): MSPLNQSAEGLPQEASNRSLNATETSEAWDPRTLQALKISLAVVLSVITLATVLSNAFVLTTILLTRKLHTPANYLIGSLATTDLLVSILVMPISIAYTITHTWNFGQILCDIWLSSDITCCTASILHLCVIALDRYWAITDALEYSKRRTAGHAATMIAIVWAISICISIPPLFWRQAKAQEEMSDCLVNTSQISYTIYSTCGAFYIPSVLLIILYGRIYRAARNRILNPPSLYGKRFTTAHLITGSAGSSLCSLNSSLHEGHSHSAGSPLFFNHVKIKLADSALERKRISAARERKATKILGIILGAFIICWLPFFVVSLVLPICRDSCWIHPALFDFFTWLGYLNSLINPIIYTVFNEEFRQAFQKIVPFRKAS

With `CN1CCCCC1` [N-METHYLPIPERIDINE], the “delta pKa” value in series [1] stood at 0. This compound also came in with an RPE in series [2] of 0.

For `c1ccc(CC2CCN(CCCc3c[nH]c4ccc(-n5cnnc5)cc34)CC2)cc1`, the half-inhibitory concentration (IC50) (commonly the concentration at which inhibition is half-maximal) came out at 0.3 nM in series [3] and 19 nM in series [9]. In addition, the pKa (commonly the pH at which an ionisable group is half protonated) in [4] turned out to be 9.7. In [5], the Efficacy worked out at 62%. Also, the Plasma concentration was 33 ng/mL in the series on Rattus norvegicus [6], less than 2 ng/mL with Rattus norvegicus [7], 25 ng/mL in the series with Rattus norvegicus [10] and less than 2 ng/mL in the series on Rattus norvegicus [11]. In [8], the 50% effective concentration (EC50) (in general, the concentration that produces a half-maximal response) was determined as 120 nM. In series [12], the Selectivity is 63.

Take `CC(CC1(F)CCN(CCCc2c[nH]c3ccc(-n4cnnc4)cc23)CC1)c1ccccc1` (stereo not given): the EC50 in series [13] was 2.6 nM; in series [8], 510 nM. For the same compound, the IC50 in series [3] was 0.6 nM; in series [9], 28 nM. For the same compound, the Efficacy was determined as 86% in series [14] and 85% in [5]. In addition, the Selectivity in series [12] was determined as 47.

As to `FC1(Cc2ccccc2C(F)(F)F)CCN(CCCc2c[nH]c3ccc(-n4cnnc4)cc23)CC1`, the EC50 came to 0.2 nM in series [13] and 290 nM in [8]. In addition, the results for the IC50 in series [3] and in [9] were 0.3 nM and 14 nM, respectively. In addition, the results for the Efficacy in series [14] and in series [5] were 61% and 91%, respectively. In series [12], the Selectivity came to 47.

Consider `CN1CCCC(F)C1` (stereo not given), for which the “delta pKa” value is -1.83 in [1] and -3.24 in [15]. Further, the RPE in [2] is 4.42 and 2.5.

Turning to `CC(CN1CCN(CC(F)Cc2c[nH]c3ccc(-n4cnnc4)cc23)CC1)c1ccc(F)cc1` (stereo not given), the EC50 in series [13] came out at 1.6 nM; in [8], 1700 nM. The figures for the IC50 in series [3] and in series [9] were 1 nM and 310 nM, respectively. The Efficacy in [14] is 106%; in series [5], 79%. In series [12], this compound yielded a Selectivity of 310.

Regarding `CC(CN1CCN(CC(F)(F)Cc2c[nH]c3ccc(-n4cnnc4)cc23)CC1)c1ccccc1` (stereo not given), the EC50 in series [13] turned out to be 16 nM; in series [8], 5100 nM. In addition, the figures for the half-inhibitory concentration (IC50) in [3] and in series [9] were 6.2 nM and 1800 nM, respectively. The Efficacy in [14] turned out to be 123%; in series [5], 53%. In series [12], this compound came in with a Selectivity of 290.

The compound `Fc1cccc(CCN2CCN(CCCc3c[nH]c4ccc(-n5cnnc5)cc34)CC2)c1` showed a pKa in series [16] of 8.3. Also, the bioavailability (usually the share of a dose that reaches the circulation, judged against a reference dose that is usually intravenous) in series [17] amounted to 27%. In addition, the Efficacy in [18] is 71%. In addition, in series [8], a half-maximal response (EC50) required 430 nM. Further, the clearance in series [19] came out at 84 mL/min/kg. Moreover, the Selectivity in [12] stood at 140.

Take `FC(Cc1c[nH]c2ccc(-n3cnnc3)cc12)CN1CCC(Cc2ccccc2)CC1` (stereo not given): the EC50 in series [13] worked out at 0.9 nM; in series [8], 450 nM. The IC50 in series [3] came to 0.9 nM; in [9] it was 62 nM. For the same compound, in series [17], the bioavailability amounted to 14%. This compound also showed an Efficacy in [5] of 77%. Also, the Plasma concentration was 258 ng/mL in the series with Rattus norvegicus [6], 196 ng/mL with Rattus norvegicus [7], 781 ng/mL in the series with Rattus norvegicus [10] and 46 ng/mL in the series on Rattus norvegicus [11]. This compound also registered a pKa in [20] of 8.7. Besides, the Selectivity in series [12] worked out at 69.

Regarding `CC(CN1CCN(CC(F)Cc2c[nH]c3ccc(-n4cnnc4)cc23)CC1)c1cccc(F)c1` (stereo not given), the EC50 in series [13] was 1.9 nM; in series [8] it was 1500 nM. The results for the IC50 in series [3] and in series [9] were 0.9 nM and 280 nM, respectively. Also, the figures for the Efficacy in [14] and in [5] were 112% and 87%, respectively. The same compound returned a Selectivity in [12] of 311.

`Fc1cccc(CCN2CCN(CC(F)(F)Cc3c[nH]c4ccc(-n5cnnc5)cc34)CC2)c1`: the 50% effective concentration (EC50) in series [13] amounted to 35 nM. Also, the IC50 amounted to 15 nM in series [3] and 1600 nM in series [9]. In series [14], this compound had an Efficacy of 78%. In addition, the Plasma concentration is 61 ng/mL in the series with Rattus norvegicus [6], less than 4 ng/mL with Rattus norvegicus [7], 503 ng/mL with Rattus norvegicus [10] and less than 4 ng/mL with Rattus norvegicus [11]. Moreover, the clearance in series [19] came to 67 mL/min/kg. In series [12], this compound returned a Selectivity of 107.

As for `c1ccc(CN2CCN(CCCc3c[nH]c4ccc(-n5cnnc5)cc34)CC2)cc1`, in [3], the IC50 came out at 0.14 nM. In series [4], this compound showed a pKa of 8.2. The Plasma concentration worked out at 42 ng/mL with Rattus norvegicus [7] and 168 ng/mL in the series with Rattus norvegicus [10]. In addition, the Selectivity in [12] was determined as 79.

As to `FC(F)(Cc1c[nH]c2ccc(-n3cnnc3)cc12)CN1CCC(OCc2ccccc2)CC1`, the EC50 in series [13] turned out to be 34 nM; in series [8], 10000 nM. Moreover, the IC50 was found to be 8.5 nM in series [3] and 1000 nM in [9]. Further, the Efficacy in [14] is 100%; in series [5], 78%. Further, the bioavailability in series [17] was determined as 11%. The clearance in series [19] amounted to 43 mL/min/kg. Moreover, in series [21], the highest level (Cmax) was 157 ng/mL. Moreover, in series [20], the pKa is 5.9. In [12], this compound came in with a Selectivity of 118.

`CN(Cc1ccccc1)C1CCN(CCCc2c[nH]c3ccc(-n4cnnc4)cc23)CC1`: the concentration giving a half-maximal response (EC50) in series [13] came to 1.5 nM; in series [8], 1400 nM. Also, the IC50 in [3] was determined as 2.1 nM; in series [9] it was 140 nM. In addition, the pKa in [4] amounted to 9.3. The compound further displayed an Efficacy in [5] of 77%. In addition, the Plasma concentration in the series with Rattus norvegicus [6] was 66 ng/mL; in the series on Rattus norvegicus [7] it was less than 1 ng/mL; with Rattus norvegicus [10], 4 ng/mL; in the series on Rattus norvegicus [11], 5 ng/mL. The compound further displayed a Selectivity in [12] of 67.

Source of the values: ChEMBL document CHEMBL1132237, “Fluorination of 3-(3-(piperidin-1-yl)propyl)indoles and 3-(3-(piperazin-1-yl)propyl)indoles gives selective human 5-HT1D receptor ligands with improved pharmacokinetic profiles” (J Med Chem, 1999).
